From ChEMBL document CHEMBL3774328, “Optimization by Molecular Fine Tuning of Dihydro-β-agarofuran Sesquiterpenoids as Reversers of P-Glycoprotein-Mediated Multidrug Resistance” (J Med Chem, 2016)

Legend:
[1] = molecular target: T1, ATP-dependent translocase ABCB1 (Homo sapiens, UniProt P08183); test: Inhibition of human MDR1 expressed in mouse NIH/3T3 cells assessed as inhibition of daunomycin efflux incubated for 30 mins by flow cytometry; assay type: cell-based, NIH3T3
Procedure, shortened: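 Ki for DNM efflux. MDR1-G185 NIH-3T3 cells were incubated 30 min at 37 °C with DNM (2 μM) and varying compound concentrations, then read by flow cytometry. Fluorescence was converted to % P-gp inhibition, normalized to cells treated with 5 mM sodium orthovanadate (100%). Ki was fitted from I = (Imax × S)/(Ki + S). Mean ± SD of three independent experiments in triplicate.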

[2] = Intrinsic cytotoxicity against mouse NIH/3T3 cells transfected with human MDR1 by MTT assay; assay type: ADME, cell-based, NIH3T3
Procedure, shortened: (§1)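 Intrinsic cytotoxicity was measured by MTT in parental NIH-3T3 and MDR1-G185 cells. CC50 came from a four-parameter logistic fit. The top tested concentration was 60 μM, limited by DMSO toxicity, and growth at 60 μM is given as % of untreated control. Mean ± SD of three independent experiments in duplicate.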

[3] = Intrinsic cytotoxicity against mouse NIH/3T3 cells by MTT assay; assay type: cell-based, NIH3T3; procedure, shortened: as §1
[4] = Intrinsic cytotoxicity against mouse NIH/3T3 cells assessed as cell growth at 60 uM by MTT assay; assay type: cell-based, NIH3T3; settings: read-out: Activity; procedure, shortened: as §1
[5] = molecular target: T1, ATP-dependent translocase ABCB1; test: Inhibition of human MDR1 expressed in mouse NIH/3T3 cells assessed as reduction in daunomycin IC50 at 1 uM by MTT assay; assay type: cell-based; settings: nih3t3, 1 µM
Procedure, shortened: (§2)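 Parental NIH-3T3 and MDR1-G185 cells were grown in DMEM with 10% iFBS. They were exposed to increasing DNM or VLB (up to 500 ng/mL) with or without compound at fixed 1, 3 or 10 μM. Growth was read by MTT, and IC50 came from a four-parameter logistic fit. Mean ± SD of two independent experiments in triplicate.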

[6] = molecular target: T1, ATP-dependent translocase ABCB1; test: Inhibition of human MDR1 expressed in mouse NIH/3T3 cells assessed as reduction in daunomycin IC50 at 3 uM by MTT assay; assay type: cell-based; settings: nih3t3, 3 µM
Procedure, shortened: as §2, with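 “fit. Reversal index = IC50 without compound / IC50 with compound in MDR1 cells.” for “fit.”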

[7] = molecular target: T1, ATP-dependent translocase ABCB1; test: Inhibition of human MDR1 expressed in mouse NIH/3T3 cells assessed as reduction in daunomycin IC50 at 10 uM by MTT assay; assay type: cell-based; settings: nih3t3, 10 µM
Procedure, shortened: as §2, with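 “fit. Reversal index = IC50 without compound / IC50 with compound in MDR1 cells.” for “fit.”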

[8] = molecular target: T1, ATP-dependent translocase ABCB1; test: Inhibition of human MDR1 expressed in mouse NIH/3T3 cells assessed as reduction in vinblastine IC50 at 1 uM by MTT assay; assay type: cell-based; settings: nih3t3, 1 µM
Procedure, shortened: as §2, with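 “fit. Reversal index = IC50 without compound / IC50 with compound in MDR1 cells.” for “fit.”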

[9] = molecular target: T1, ATP-dependent translocase ABCB1; test: Inhibition of human MDR1 expressed in mouse NIH/3T3 cells assessed as reduction in vinblastine IC50 at 3 uM by MTT assay; assay type: cell-based; settings: nih3t3, 3 µM
Procedure, shortened: as §2, with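 “fit. Reversal index = IC50 without compound / IC50 with compound in MDR1 cells.” for “fit.”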

[10] = molecular target: T1, ATP-dependent translocase ABCB1; test: Inhibition of human MDR1 expressed in mouse NIH/3T3 cells assessed as reduction in vinblastine IC50 at 10 uM by MTT assay; assay type: cell-based; settings: nih3t3, 10 µM
Procedure, shortened: as §2, with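 “fit. Reversal index = IC50 without compound / IC50 with compound in MDR1 cells.” for “fit.”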

[11] = molecular target: T1, ATP-dependent translocase ABCB1; test: Inhibition of human MDR1 expressed in mouse NIH/3T3 cells assessed as daunomycin retention at 10 uM incubated for 30 mins by flow cytometry; assay type: cell-based; design: scale not given: the % may be the effect or the level left; settings: nih3t3, 0.5 h
Procedure, shortened: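 DNM retention by flow cytometry. MDR1-G185 NIH-3T3 cells in log phase were seeded 24 h before at 10^5 cells/well. They were incubated 30 min at 37 °C in DMEM + 10% iFBS with DNM (2 μM), with or without compound (10 μM). Cells were then washed twice in ice-cold PBS, trypsinized and read immediately for single-cell fluorescence.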

[12] = molecular target: T1, ATP-dependent translocase ABCB1; test: Potency index, ratio of vinblastine reversal index to compound reversal index for human MDR1 expressed in mouse NIH/3T3 cells at 3 uM; assay type: cell-based; settings: nih/3t3, 3 µM
[13] = molecular target: T1, ATP-dependent translocase ABCB1; test: Potency index, ratio of daunomycin reversal index to compound reversal index for human MDR1 expressed in mouse NIH/3T3 cells at 1 uM; assay type: cell-based; settings: nih/3t3, 1 µM
Procedure, shortened: (§3)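 Each RI comes from the MTT dose-response of DNM or VLB (up to 500 ng/mL), with or without modulator.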

[14] = Intrinsic cytotoxicity against mouse NIH/3T3 cells transfected with human MDR1 assessed as cell growth at 60 uM by MTT assay; assay type: ADME, cell-based, NIH3T3; settings: read-out: Activity; procedure, shortened: as §1
[15] = molecular target: T1, ATP-dependent translocase ABCB1; test: Potency index, ratio of vinblastine reversal index to compound reversal index for human MDR1 expressed in mouse NIH/3T3 cells at 1 uM; assay type: cell-based; settings: nih/3t3, 1 µM; procedure, shortened: as §3

T1 sequence (P08183 whole entry): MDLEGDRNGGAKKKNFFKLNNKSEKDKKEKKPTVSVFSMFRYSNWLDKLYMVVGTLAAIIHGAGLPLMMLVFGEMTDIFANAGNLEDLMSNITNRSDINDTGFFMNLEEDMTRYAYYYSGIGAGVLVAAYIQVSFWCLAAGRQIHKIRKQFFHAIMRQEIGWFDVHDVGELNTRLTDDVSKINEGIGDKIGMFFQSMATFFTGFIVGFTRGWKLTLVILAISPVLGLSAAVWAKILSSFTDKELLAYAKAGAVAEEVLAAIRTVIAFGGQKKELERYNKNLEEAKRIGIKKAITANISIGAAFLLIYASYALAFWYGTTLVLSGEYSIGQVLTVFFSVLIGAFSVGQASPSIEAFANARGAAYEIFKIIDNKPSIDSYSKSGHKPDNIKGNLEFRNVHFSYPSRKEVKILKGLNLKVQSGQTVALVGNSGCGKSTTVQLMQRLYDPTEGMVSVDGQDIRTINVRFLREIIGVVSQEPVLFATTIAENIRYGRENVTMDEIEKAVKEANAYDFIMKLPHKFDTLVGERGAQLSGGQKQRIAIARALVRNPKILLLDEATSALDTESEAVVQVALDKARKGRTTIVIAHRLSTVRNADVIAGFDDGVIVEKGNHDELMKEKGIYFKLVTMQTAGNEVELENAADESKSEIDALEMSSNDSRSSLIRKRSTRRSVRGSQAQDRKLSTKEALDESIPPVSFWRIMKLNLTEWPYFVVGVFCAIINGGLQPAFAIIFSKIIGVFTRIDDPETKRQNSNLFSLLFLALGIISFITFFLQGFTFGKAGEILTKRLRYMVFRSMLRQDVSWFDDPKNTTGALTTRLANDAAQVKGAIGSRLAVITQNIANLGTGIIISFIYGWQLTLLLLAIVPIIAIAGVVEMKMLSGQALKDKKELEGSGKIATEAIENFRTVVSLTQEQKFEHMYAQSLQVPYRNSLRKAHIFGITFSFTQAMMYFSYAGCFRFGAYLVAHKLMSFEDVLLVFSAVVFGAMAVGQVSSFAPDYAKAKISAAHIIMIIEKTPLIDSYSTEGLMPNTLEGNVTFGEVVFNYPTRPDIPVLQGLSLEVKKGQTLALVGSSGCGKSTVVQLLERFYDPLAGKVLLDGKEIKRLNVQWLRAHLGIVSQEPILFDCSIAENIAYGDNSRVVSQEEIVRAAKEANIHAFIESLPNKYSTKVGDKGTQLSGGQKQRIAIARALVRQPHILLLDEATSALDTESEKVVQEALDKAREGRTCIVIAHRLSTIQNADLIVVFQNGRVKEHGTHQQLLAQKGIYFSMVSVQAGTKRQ

Row | Compound | Ki [1] [µM] | fold change (FC) [5] | fold change (FC) [6] | fold change (FC) [7] | fold change (FC) [8] | fold change (FC) [9] | fold change (FC) [10] | Activity [11] [%] | Ratio [12] | Ratio [13] | Ratio [15] | CC50 [2] [µM] | CC50 [3] [µM] | viability at 60 µM [4] [%] | viability at 60 µM [14] [%]
1 | CC(=O)O[C@H]1CC[C@](C)(OC(C)=O)[C@]23OC(C)(C)[C@H]([C@H](OC(=O)/C=C/c4ccccc4)[C@H](OC(=O)c4ccccc4)[C@]12C)[C@H]3OC(C)=O | 0.52 | 6.9 | 10.3 | 15.2 | 21.2 | 58.2 | 91.7 | 85 | 2 | – | – | 51.6 | > 60 | 68.1 | –
2 | CC(=O)O[C@H]1CC[C@](C)(O)[C@]23OC(C)(C)[C@H]([C@H](OC(=O)/C=C/c4ccccc4)[C@H](OC(=O)c4ccccc4)[C@]12C)[C@H]3OS(C)(=O)=O | 0.6 | 7 | 11.1 | 16.3 | 18.5 | 86.6 | 149.2 | 83 | 2 | – | – | 31.7 | > 60 | 69.1 | –
3 | CCC(=O)O[C@@H]1[C@H]2[C@H](OC(=O)/C=C/c3ccccc3)[C@H](OC(=O)c3ccccc3)[C@]3(C)[C@@H](OC(C)=O)CC[C@](C)(O)[C@@]13OC2(C)C | 0.54 | 10.8 | 11.5 | 12.4 | 19.1 | 69 | 110.9 | – | 2 | 3 | – | 24.9 | > 60 | 68.6 | –
4 | CC(=O)O[C@H]1CC[C@](C)(O)[C@]23OC(C)(C)[C@H]([C@H](OC(=O)/C=C/c4ccccc4)[C@H](OC(=O)c4ccccc4)[C@]12C)[C@H]3OC(=O)N(C)C | 1.21 | 11.8 | 13.9 | 16.3 | 11.2 | 37.7 | 90.2 | – | – | 3 | – | 24 | 56.3 | – | –
5 | COc1ccc(CCN(C)CCCC(C#N)(c2ccc(OC)c(OC)c2)C(C)C)cc1OC (configuration not stated) | – | – | 6.2 | 10.8 | 8.7 | 27.8 | 129.9 | – | – | – | – | > 60 | – | – | 76.9
6 | CC(=O)O[C@H]1CC[C@](C)(O)[C@]23OC(C)(C)[C@H]([C@H](OC(=O)/C=C/c4ccccc4)[C@H](OC(=O)c4ccccc4)[C@]12C)[C@H]3OC(=O)c1cnccn1 | 1.74 | 2.3 | 4 | 9 | 3.7 | 8.8 | 20.6 | – | – | – | – | > 60 | > 60 | 66.3 | 86.2
7 | CC(=O)O[C@H]1CC[C@](C)(O)[C@]23OC(C)(C)[C@H]([C@H](OC(=O)/C=C/c4ccccc4)[C@H](OC(=O)c4ccccc4)[C@]12C)[C@H]3OC(=O)CCl | 1.52 | – | – | – | – | – | – | 83 | – | – | – | 5.3 | 7.4 | – | –
8 | CC(=O)O[C@H]1CC[C@](C)(OC(=O)CNCC(C)C)[C@]23OC(C)(C)[C@H]([C@H](OC(=O)/C=C/c4ccccc4)[C@H](OC(=O)c4ccccc4)[C@]12C)[C@H]3OC(C)=O | 0.63 | 10 | 15.1 | 22.2 | 20.6 | 49.1 | 82.9 | – | – | 3 | – | 34.6 | 37.3 | – | –

Continued, in another order:

Row | Ki [1] [µM] | fold change (FC) [5] | fold change (FC) [6] | fold change (FC) [7] | fold change (FC) [8] | fold change (FC) [9] | fold change (FC) [10] | Activity [11] [%] | Ratio [12] | Ratio [13] | Ratio [15] | Compound | CC50 [2] [µM] | CC50 [3] [µM] | viability at 60 µM [4] [%] | viability at 60 µM [14] [%]
9 | 0.5 | 5.9 | 8.7 | 15.6 | 15.2 | 75.8 | 125.2 | – | 2 | – | – | CC(=O)O[C@H]1CC[C@]2(C)O[C@@H]3[C@H]4[C@H](OC(=O)/C=C/c5ccccc5)[C@H](OC(=O)c5ccccc5)[C@@]1(C)[C@]32OC4(C)C | 27.9 | 29.4 | – | –
10 | 0.28 | 5.6 | 9.1 | 15.1 | 23.7 | 30.3 | 86.6 | 83 | – | – | – | CC(=O)O[C@H]1CC[C@](C)(O)[C@]23OC(C)(C)[C@H]([C@H](OC(=O)/C=C/c4ccccc4)[C@H](OC(=O)c4ccccc4)[C@]12C)[C@H]3O | 25.5 | 26.1 | – | –
11 | 0.19 | 15.8 | 19.5 | 24.9 | 27.4 | 36.1 | 90 | – | – | 3 | 3 | CC(=O)O[C@H]1CC[C@](C)(O)[C@]23OC(C)(C)[C@H]([C@H](OC(=O)/C=C/c4ccccc4)[C@H](OC(=O)c4ccccc4)[C@]12C)[C@H]3OC(=O)CCC(=O)N(C(=O)NC1CCCCC1)C1CCCCC1 | > 60 | 56.4 | – | 72.8
12 | 0.13 | 11.8 | 14.7 | 16.1 | 17.4 | 56 | 113.5 | – | 2 | 3 | – | CC(=O)O[C@H]1CC[C@](C)(O)[C@]23OC(C)(C)[C@H]([C@H](OC(=O)/C=C/c4ccccc4)[C@H](OC(=O)c4ccccc4)[C@]12C)[C@H]3OC(=O)c1cccnc1 | 32.6 | > 60 | 67.7 | –
